In ChEMBL document CHEMBL1143174, “Pharmacomodulation on the 3-acetylursolic acid skeleton: Design, synthesis, and biological evaluation of novel N-{3-[4-(3-aminopropyl)piperazinyl]propyl}-3-O-acetylursolamide derivatives as antimalarial agents” (Bioorg Med Chem, 2008):

Experiments:
[1] = Selectivity index, IC50 for MRC5 cells to IC50 for chloroquine-resistant Plasmodium falciparum FcB1; assay type: functional
Summary of the method: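 Ratio of IC50 on MRC-5 human diploid embryonic lung cells to IC50 on FcB1 parasites, the latter from the 24 h drug plus 24 h [3H]hypoxanthine incorporation assay.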

[2] = biological target: T1, Histidine-rich protein PFHRP-II (Plasmodium falciparum) (UniProt P05227); assay: Inhibition of beta-hematin formation at 8.4; assay type: functional; settings: concentration not given here
T1 sequence (whole entry): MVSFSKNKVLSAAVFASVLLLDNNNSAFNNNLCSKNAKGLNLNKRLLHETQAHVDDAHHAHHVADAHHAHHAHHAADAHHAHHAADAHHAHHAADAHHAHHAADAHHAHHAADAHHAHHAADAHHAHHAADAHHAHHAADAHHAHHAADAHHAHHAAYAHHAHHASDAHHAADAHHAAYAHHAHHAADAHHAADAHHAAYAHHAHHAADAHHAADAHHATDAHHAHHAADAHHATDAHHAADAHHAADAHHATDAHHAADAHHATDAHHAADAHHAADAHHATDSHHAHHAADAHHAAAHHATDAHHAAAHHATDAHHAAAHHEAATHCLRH

[3] = biological target: T2, Histidine-rich protein PFHRP-II (Plasmodium falciparum, UniProt P05227); assay: Inhibition of beta-hematin formation; assay type: functional
T2 sequence (P05227 whole entry): T1 sequence (whole entry)

[4] = test system: Plasmodium falciparum; assay: Antimalarial activity against chloroquine-sensitive Plasmodium falciparum Thai after 24 hrs; assay type: functional, organism-based
Summary of the method: (§1)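 Asynchronous P. falciparum cultures in human erythrocytes (1% parasitemia, 1% final hematocrit) exposed to serially diluted compounds (DMSO stock, final DMSO ≤0.1%) for 24 h at 37 °C, then 0.5 µCi [3H]hypoxanthine per well added for a further 24 h. Growth inhibition from incorporated radioactivity versus drug-free control on the same plate; IC50 from concentration-response curve, means ± standard deviations of several independent experiments.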

[5] = biological target: T1, Histidine-rich protein PFHRP-II (Plasmodium falciparum); assay: Relative chloroquine IC50 for beta-hematin formation; assay type: functional
[6] = test system: MRC5; assay: Cytotoxicity against human MRC5 cells; assay type: cell-based
[7] = test system: Plasmodium falciparum; assay: Antimalarial activity against chloroquine-resistant Plasmodium falciparum FcB1 after 24 hrs; assay type: functional, organism-based; settings: FcB1, 24 h; summary of the method: as §1
[8] = biological target: T1, Histidine-rich protein PFHRP-II (Plasmodium falciparum); assay: Inhibition of beta-hematin formation at 4.2 mM; assay type: functional
[9] = Resistance index, IC50 for chloroquine-resistant Plasmodium falciparum FcB1 to chloroquine-sensitive Plasmodium falciparum Thai; assay type: functional
Summary of the method: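 Ratio of IC50 values between the sensitive Thai and resistant FcB1 strains, each from the [3H]hypoxanthine incorporation assay (24 h drug exposure then 24 h label, asynchronous cultures, 1% parasitemia, 1% hematocrit).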

[10] = biological target: T1, Histidine-rich protein PFHRP-II (Plasmodium falciparum); assay: Inhibition of beta-hematin formation at 5 mM; assay type: functional
[11] = biological target: T1, Histidine-rich protein PFHRP-II (Plasmodium falciparum); assay: Inhibition of beta-hematin formation at 10 mM; assay type: functional
[12] = biological target: T1, Histidine-rich protein PFHRP-II (Plasmodium falciparum); assay: Inhibition of beta-hematin formation at 1 to 20 mM; assay type: functional
[13] = biological target: T1, Histidine-rich protein PFHRP-II (Plasmodium falciparum); assay: Inhibition of beta-hematin formation at 5.7 mM; assay type: functional
[14] = biological target: T1, Histidine-rich protein PFHRP-II (Plasmodium falciparum); assay: Inhibition of beta-hematin formation at 11.4 mM; assay type: functional

| SMILES | Selectivity index [1] | IC50 [4] | IC50 [6] | IC50 [7] | Ratio [9] | other results |
| --- | --- | --- | --- | --- | --- | --- |
| CC(=O)O[C@H]1CC[C@]2(C)[C@H]3CC=C4[C@@H]5[C@@H](C)[C@H](C)CC[C@]5(C(=O)NCCCN5CCN(CCCN(Cc6ccc(O)cc6)Cc6ccc(O)cc6)CC5)CC[C@@]4(C)[C@]3(C)CC[C@H]2C1(C)C | 9.7 | 350 nM | 1570 nM | 0.16 µM | 0.46 | inhibition [2]: 82.2%; IC50 [3]: 5.25 mM; Ratio IC50 [5]: 0.89; inhibition [8]: 39.6% |
| CC(=O)O[C@H]1CC[C@]2(C)[C@H]3CC=C4[C@@H]5[C@@H](C)[C@H](C)CC[C@]5(C(=O)NCCCN5CCN(CCCNCc6ccc([N+](=O)[O-])cc6)CC5)CC[C@@]4(C)[C@]3(C)CC[C@H]2C1(C)C | 5.2 | 980 nM | 5390 nM | 1.04 µM | 1.06 |  |
| CC(=O)O[C@H]1CC[C@]2(C)[C@H]3CC=C4[C@@H]5[C@@H](C)[C@H](C)CC[C@]5(C(=O)NCCCN5CCN(CCCN)CC5)CC[C@@]4(C)[C@]3(C)CC[C@H]2C1(C)C | 9.6 | 460 nM | 1610 nM | 0.17 µM | 0.37 | IC50 [3]: > 20 mM; inhibition [10]: 12.9%; inhibition [11]: 24.6%; Ratio IC50 [5]: > 3.4 |
| COc1ccc(CN(CCCN2CCN(CCCNC(=O)[C@]34CC[C@@H](C)[C@H](C)[C@H]3C3=CC[C@@H]5[C@@]6(C)CC[C@H](OC(C)=O)C(C)(C)[C@@H]6CC[C@@]5(C)[C@]3(C)CC4)CC2)Cc2ccc(OC)cc2)cc1 |  |  |  | 6.5 µM |  |  |
| CC(=O)O[C@H]1CC[C@]2(C)[C@H]3CC=C4[C@@H]5[C@@H](C)[C@H](C)CC[C@]5(C(=O)O)CC[C@@]4(C)[C@]3(C)CC[C@H]2C1(C)C [O-ACETYLURSOLIC ACID] |  |  |  | 24.9 µM |  | inhibition [12]: 0% |
| CC(=O)O[C@H]1CC[C@]2(C)[C@H]3CC=C4[C@@H]5[C@@H](C)[C@H](C)CC[C@]5(C(=O)NCCCN5CCN(CCCN(Cc6ccccc6)Cc6ccccc6)CC5)CC[C@@]4(C)[C@]3(C)CC[C@H]2C1(C)C |  |  |  | 21.1 µM |  |  |
| CC(=O)O[C@H]1CC[C@]2(C)[C@H]3CC=C4[C@@H]5[C@@H](C)[C@H](C)CC[C@]5(C(=O)NCCCN5CCN(CCCNCc6ccc(O)cc6)CC5)CC[C@@]4(C)[C@]3(C)CC[C@H]2C1(C)C | 27 | 180 nM | 2100 nM | 0.08 µM | 0.43 |  |
| CC(=O)O[C@H]1CC[C@]2(C)[C@H]3CC=C4[C@@H]5[C@@H](C)[C@H](C)CC[C@]5(C(=O)NCCCN5CCN(CCCN(Cc6ccc(Br)cc6)Cc6ccc(Br)cc6)CC5)CC[C@@]4(C)[C@]3(C)CC[C@H]2C1(C)C |  |  |  | > 100 µM |  |  |
| CC(=O)O[C@H]1CC[C@]2(C)[C@H]3CC=C4[C@@H]5[C@@H](C)[C@H](C)CC[C@]5(C(=O)NCCCN5CCN(CCCN(CCCc6ccccc6)CCCc6ccccc6)CC5)CC[C@@]4(C)[C@]3(C)CC[C@H]2C1(C)C |  |  |  | 8.06 µM |  |  |
| C[C@H]1[C@H](C)CC[C@]2(C(=O)NCCCN3CCN(CCCN)CC3)CC[C@]3(C)C(=CC[C@@H]4[C@@]5(C)CC[C@H](O)C(C)(C)[C@@H]5CC[C@]43C)[C@H]12 |  |  |  | 0.32 µM |  |  |
| CC(=O)O[C@H]1CC[C@]2(C)[C@H]3CC=C4[C@@H]5[C@@H](C)[C@H](C)CC[C@]5(C(=O)NCCCN5CCN(CCCN(CC(C)C)CC(C)C)CC5)CC[C@@]4(C)[C@]3(C)CC[C@H]2C1(C)C |  |  |  | 18.8 µM |  |  |
| C[C@H]1[C@H](C)CC[C@]2(C(=O)O)CC[C@]3(C)C(=CC[C@@H]4[C@@]5(C)CC[C@H](O)C(C)(C)[C@@H]5CC[C@]43C)[C@H]12 [URSOLIC ACID] |  |  |  | 52.9 µM |  | IC50 [3]: > 20 mM; inhibition [10]: 17.9%; Ratio IC50 [5]: > 3.4 |
| CC(=O)O[C@H]1CC[C@]2(C)[C@H]3CC=C4[C@@H]5[C@@H](C)[C@H](C)CC[C@]5(C(=O)NCCCN5CCN(CCCN(Cc6ccc([N+](=O)[O-])cc6)Cc6ccc([N+](=O)[O-])cc6)CC5)CC[C@@]4(C)[C@]3(C)CC[C@H]2C1(C)C | 5.1 | 3050 nM | 18300 nM | 3.57 µM | 1.17 | IC50 [3]: > 20 mM; inhibition [13]: 3.6%; inhibition [14]: 18.6%; Ratio IC50 [5]: > 3.4 |
| CCCCCCCN(CCCCCCC)CCCN1CCN(CCCNC(=O)[C@]23CC[C@@H](C)[C@H](C)[C@H]2C2=CC[C@@H]4[C@@]5(C)CC[C@H](OC(C)=O)C(C)(C)[C@@H]5CC[C@@]4(C)[C@]2(C)CC3)CC1 |  |  |  | 41.8 µM |  |  |
| CC(=O)O[C@H]1CC[C@]2(C)[C@H]3CC=C4[C@@H]5[C@@H](C)[C@H](C)CC[C@]5(C(=O)NCCCN5CCN(CCCN(Cc6ccc(F)cc6)Cc6ccc(F)cc6)CC5)CC[C@@]4(C)[C@]3(C)CC[C@H]2C1(C)C |  |  |  | 20.3 µM |  |  |
| CC(=O)O[C@H]1CC[C@]2(C)[C@H]3CC=C4[C@@H]5[C@@H](C)[C@H](C)CC[C@]5(C(=O)NCCCN5CCN(CCCN(CC6CCCCC6)CC6CCCCC6)CC5)CC[C@@]4(C)[C@]3(C)CC[C@H]2C1(C)C |  |  |  | > 100 µM |  |  |
| CCN(CC)CCCC(C)Nc1ccnc2cc(Cl)ccc12 (stereo unspecified) |  |  |  |  |  | inhibition [10]: 36.9%; inhibition [11]: 97.4% |
| CCCCN(CCCC)CCCN1CCN(CCCNC(=O)[C@]23CC[C@@H](C)[C@H](C)[C@H]2C2=CC[C@@H]4[C@@]5(C)CC[C@H](OC(C)=O)C(C)(C)[C@@H]5CC[C@@]4(C)[C@]2(C)CC3)CC1 |  |  |  | 1 µM |  |  |
| CC(=O)O[C@H]1CC[C@]2(C)[C@H]3CC=C4[C@@H]5[C@@H](C)[C@H](C)CC[C@]5(C(=O)NCCCN5CCN(CCCN(CC6CC6)CC6CC6)CC5)CC[C@@]4(C)[C@]3(C)CC[C@H]2C1(C)C | 5.1 | 950 nM | 2530 nM | 0.49 µM | 0.51 |  |
| CC(=O)O[C@H]1CC[C@]2(C)[C@H]3CC=C4[C@@H]5[C@@H](C)[C@H](C)CC[C@]5(C(=O)NCCCN5CCN(CCCN(Cc6ccc(Cl)cc6)Cc6ccc(Cl)cc6)CC5)CC[C@@]4(C)[C@]3(C)CC[C@H]2C1(C)C |  |  |  | 46 µM |  |  |
| CCCN(CCC)CCCN1CCN(CCCNC(=O)[C@]23CC[C@@H](C)[C@H](C)[C@H]2C2=CC[C@@H]4[C@@]5(C)CC[C@H](OC(C)=O)C(C)(C)[C@@H]5CC[C@@]4(C)[C@]2(C)CC3)CC1 | 2.5 | 1000 nM | 1960 nM | 0.8 µM | 0.79 |  |
